pIC50: −log10 of the molar value. The source made the active and inactive calls. The calls are words filed in the database; no cut-off is given here.
Key:
[1] = Cytotoxicity against African green monkey Vero E6 cells measured after 72 hrs by LDH assay; assay type: toxicity, cell-based, Vero C1008; conditions: chlorocebus sabaeus
Summary of the method: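 Vero E6 seeded at 2 × 10^4 cells/well and held overnight at 37 °C, 5% CO2. Compounds added at final 2.3–300.0 µM (8 two-fold steps) with DMSO fixed at 0.5% v/v. After 72 h, LDH-WST read-out at 490 nm, with % cytotoxicity taken against DMSO control. CC50 from nonlinear dose–response regression.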

SARS-CoV-2 [2] = test: Antiviral activity against SARS-CoV-2 Italian strain PV10734 infected in African green monkey Vero E6 cells assessed as reduction in virus-induced cytopathic effect at 75 uM preincubated with virus for 1 hr followed by infection with cells and measured after 72 hrs by microscopic analysis; assay type: functional, organism-based; conditions: Severe acute respiratory syndrome coronavirus 2, time 73.0 hrs
SARS-CoV-2 [3] = test: Antiviral activity against SARS-CoV-2 Italian strain PV10734 infected in African green monkey Vero E6 cells assessed as reduction in virus titers of progeny virus in supernatant measured after 72 hrs by CPE assay; assay type: functional, organism-based; conditions: Severe acute respiratory syndrome coronavirus 2, PV10734, Vero C1008, 72 h
SARS-CoV-2 [4] = test: Antiviral activity against SARS-CoV-2 Italian strain PV10734 infected in African green monkey Vero E6 cells assessed as inhibition of virus titers of progeny virus in supernatant at 75 uM measured after 72 hrs by CPE assay relative to control; assay type: functional; conditions: Severe acute respiratory syndrome coronavirus 2, PV10734, Vero C1008
SARS-CoV-2 [5] = test: Antiviral activity against SARS-CoV-2 Italian strain PV10734 infected in African green monkey Vero E6 cells assessed as reduction in viral replication at 75 uM measured at 72 hrs post-infection by qRT-PCR analysis; assay type: functional, organism-based; conditions: Severe acute respiratory syndrome coronavirus 2
[6] = Stability of compound in African green monkey Vero E6 cell lysates assessed as decarboxylation at 75 uM measured upto 30 mins by UHPLC-HRMS analysis; assay type: ADME, subcellular; conditions: chlorocebus sabaeus, vero c1008, 0.5 h
SARS-CoV-2 [7] = test: Antiviral activity against SARS-CoV-2 Italian strain PV10734 infected in African green monkey Vero E6 cells assessed as reduction in virus-induced cytopathic effect preincubated with virus for 1 hr followed by infection with cells and measured after 72 hrs by microscopic analysis; assay type: functional, organism-based; conditions: Severe acute respiratory syndrome coronavirus 2, time 73.0 hrs
SARS-CoV-2 [8] = test: Antiviral activity against SARS-CoV-2 Italian strain PV10734 infected in African green monkey Vero E6 cells assessed as reduction in viral replication at 37.5 uM measured at 72 hrs post-infection by qRT-PCR analysis; assay type: functional, organism-based; conditions: Severe acute respiratory syndrome coronavirus 2
SARS-CoV-2 [9] = test: Antiviral activity against SARS-CoV-2 Italian strain PV10734 infected in African green monkey Vero E6 cells assessed as reduction in virus-induced cytopathic effect at 37.5 uM preincubated with virus for 1 hr followed by infection with cells and measured after 72 hrs by microscopic analysis; assay type: functional, organism-based; conditions: Severe acute respiratory syndrome coronavirus 2, time 73.0 hrs
SARS-CoV-2 [10] = test: Antiviral activity against SARS-CoV-2 Italian strain PV10734 infected in African green monkey Vero E6 cells assessed as inhibition of virus titers of progeny virus in supernatant at 37.5 uM measured after 72 hrs by CPE assay relative to control; assay type: functional; conditions: Severe acute respiratory syndrome coronavirus 2, PV10734, Vero C1008
[11] = Stability of compound in African green monkey Vero E6 cell lysates assessed as decarboxylation at 37.5 uM measured upto 30 mins by UHPLC-HRMS analysis; assay type: ADME, subcellular; conditions: chlorocebus sabaeus, vero c1008, 0.5 h
[12] = Stability of compound in cell culture media at 37.5 uM measured upto 30 mins by UHPLC-HRMS analysis; assay type: physicochemical; conditions: 0.5 h

Compound	CC50 at 72 h [1] [µM]	Activity (SARS-CoV-2 [7])	other results
C=C(C)[C@@H]1CCC(C)=C[C@H]1c1c(O)cc(CCCCC)c(C(=O)O)c1O [CANNABIDIOLIC ACID]	119	–	Activity (SARS-CoV-2 [2]): Active; pIC50 (SARS-CoV-2 [3]): 4.37; inhibition at 75 µM (SARS-CoV-2 [4]): > 90%; Activity (SARS-CoV-2 [5]): Active; Stability [6]: Unstable
CCCCCc1cc(O)c(C/C=C(\C)CCC=C(C)C)c(O)c1C(=O)O [CANNABIGEROLIC ACID]	43.9	inactive	–
CCCCCc1cc(O)c2c(c1)OC(C)(CCC=C(C)C)C=C2 (stereo not given) [CANNABICHROMENE]	59.3	inactive	–
CCCCCc1cc(O)c(C/C=C(\C)CCC=C(C)C)c(O)c1 [CANNABIGEROL]	58	inactive	–
CCCc1cc(O)c(C/C=C(\C)CCC=C(C)C)c(O)c1	58.1	inactive	–
C=C(C)[C@@H]1CCC(C)=C[C@H]1c1c(O)cc(CCC)cc1O [CANNABIDIVARIN]	26	inactive	–
C=C(C)[C@@H]1CCC(C)=C[C@H]1c1c(O)cc(CCCCC)cc1O [CANNABIDIOL]	28.9	inactive	–
C=C(C)[C@@H]1CCC(C)=C[C@H]1c1c(O)cc(CCCCC)c(C(=O)OC)c1O	52.4	–	pIC50 (SARS-CoV-2 [3]): 4.74; Activity (SARS-CoV-2 [8]): Active; Activity (SARS-CoV-2 [9]): Active; inhibition at 37.5 µM (SARS-CoV-2 [10]): > 90%; Stability [11]: Stable; Stability [12]: Stable

Source: ChEMBL document CHEMBL5321262, “Antiviral Activity of Cannabidiolic Acid and Its Methyl Ester against SARS-CoV-2” (J Nat Prod, 2023)
